# Test system: Fibroblast
# Test: Multiplex assay against human fibroblast
# Type: toxicity, cell-based
# Outline: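 Values for tubulin, mitochondrial-mass and membrane-permeability phenotypes are per cents of cells with healthy nuclei. These cells were identified by CellPathfinder machine-learning gating of live cells that had been stained at seeding with Hoechst33342, BioTracker Green Microtubule Cytoskeleton Dye, MitoTracker Red and Annexin V Alexa Fluor 680 and imaged on a CQ1 microscope at 37°C and 5% CO2 after compound addition. The gating first set Hoechst high-intensity objects apart from normal cells, then split normal cells into healthy, pyknosed or fragmented nuclei, and pyknosed cells into mitotic or apoptotic.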
# [1] = 12 h, 1 µM, compound concentration 1 uM, replicate 1
# [2] = 12 h, 1 µM, compound concentration 1 uM, replicate 2
# [3] = 12 h, 10 µM, compound concentration 10 uM, replicate 1
# [4] = 12 h, 10 µM, compound concentration 10 uM, replicate 2
# [5] = 24 h, 1 µM, compound concentration 1 uM, replicate 1
# [6] = 24 h, 1 µM, compound concentration 1 uM, replicate 2
# [7] = 24 h, 10 µM, compound concentration 10 uM, replicate 1
# [8] = 24 h, 10 µM, compound concentration 10 uM, replicate 2
# [9] = 48 h, 1 µM, compound concentration 1 uM, replicate 1
# [10] = 48 h, 1 µM, compound concentration 1 uM, replicate 2
# [11] = 48 h, 10 µM, compound concentration 10 uM, replicate 1
# [12] = 48 h, 10 µM, compound concentration 10 uM, replicate 2
smiles,measurement,setting,value
C=CC(=O)Nc1ccc2ncnc(Nc3ccc(OCc4cccc(F)c4)c(Cl)c3)c2c1.Cc1ccc(S(=O)(=O)O)cc1,Population Apoptotic (%),[1],53%
same,Population Fragmented Nuclei (%),[1],25%
same,Population Healthy Nuclei (%),[1],37%
same,Population Hoechst High Intensity Objects (%),[1],7%
same,Population Membrane Permeable-Phenotype (%),[1],28%
same,Population Mitochondria Different-Phenotype (%),[1],9%
same,Population Mitotic Cells (%),[1],46%
same,Population Normal (%),[1],92%
same,Population Pyknosed Nuclei (%),[1],36%
same,Population Tubulin-Different-Phenotype (%),[1],26%
same,Total Cell Count,[1],120
same,Population Apoptotic (%),[2],50%
same,Population Fragmented Nuclei (%),[2],6%
same,Population Healthy Nuclei (%),[2],84%
same,Population Hoechst High Intensity Objects (%),[2],5%
same,Population Membrane Permeable-Phenotype (%),[2],3%
same,Population Mitotic Cells (%),[2],50%
same,Population Normal (%),[2],94%
same,Population Pyknosed Nuclei (%),[2],8%
same,Population Tubulin-Different-Phenotype (%),[2],29%
same,Total Cell Count,[2],77
same,Population Apoptotic (%),[3],77%
same,Population Fragmented Nuclei (%),[3],27%
same,Population Healthy Nuclei (%),[3],38%
same,Population Hoechst High Intensity Objects (%),[3],15%
same,Population Membrane Permeable-Phenotype (%),[3],15%
same,Population Mitochondria Different-Phenotype (%),[3],7%
same,Population Mitotic Cells (%),[3],22%
same,Population Normal (%),[3],84%
same,Population Pyknosed Nuclei (%),[3],33%
same,Population Tubulin-Different-Phenotype (%),[3],27%
same,Total Cell Count,[3],122
same,Population Apoptotic (%),[4],75%
same,Population Fragmented Nuclei (%),[4],14%
same,Population Healthy Nuclei (%),[4],79%
same,Population Hoechst High Intensity Objects (%),[4],10%
same,Population Membrane Permeable-Phenotype (%),[4],4%
same,Population Mitochondria Different-Phenotype (%),[4],22%
same,Population Mitotic Cells (%),[4],25%
same,Population Normal (%),[4],89%
same,Population Pyknosed Nuclei (%),[4],6%
same,Population Tubulin-Different-Phenotype (%),[4],16%
same,Total Cell Count,[4],69
same,Population Apoptotic (%),[5],65%
same,Population Fragmented Nuclei (%),[5],26%
same,Population Healthy Nuclei (%),[5],42%
same,Population Hoechst High Intensity Objects (%),[5],9%
same,Population Membrane Permeable-Phenotype (%),[5],31%
same,Population Mitochondria Different-Phenotype (%),[5],2%
same,Population Mitotic Cells (%),[5],34%
same,Population Normal (%),[5],90%
same,Population Pyknosed Nuclei (%),[5],31%
same,Population Tubulin-Different-Phenotype (%),[5],40%
same,Total Cell Count,[5],123
same,Population Apoptotic (%),[6],55%
same,Population Fragmented Nuclei (%),[6],4%
same,Population Healthy Nuclei (%),[6],84%
same,Population Hoechst High Intensity Objects (%),[6],5%
same,Population Membrane Permeable-Phenotype (%),[6],2%
same,Population Mitochondria Different-Phenotype (%),[6],8%
same,Population Mitotic Cells (%),[6],44%
same,Population Normal (%),[6],94%
same,Population Pyknosed Nuclei (%),[6],10%
same,Population Tubulin-Different-Phenotype (%),[6],33%
same,Total Cell Count,[6],90
same,Population Apoptotic (%),[7],61%
same,Population Fragmented Nuclei (%),[7],31%
same,Population Healthy Nuclei (%),[7],39%
same,Population Hoechst High Intensity Objects (%),[7],8%
same,Population Membrane Permeable-Phenotype (%),[7],37%
same,Population Mitochondria Different-Phenotype (%),[7],9%
same,Population Mitotic Cells (%),[7],38%
same,Population Normal (%),[7],91%
same,Population Pyknosed Nuclei (%),[7],28%
same,Population Tubulin-Different-Phenotype (%),[7],48%
same,Total Cell Count,[7],118
same,Population Apoptotic (%),[8],53%
same,Population Fragmented Nuclei (%),[8],12%
same,Population Healthy Nuclei (%),[8],69%
same,Population Hoechst High Intensity Objects (%),[8],6%
same,Population Membrane Permeable-Phenotype (%),[8],14%
same,Population Mitochondria Different-Phenotype (%),[8],24%
same,Population Mitotic Cells (%),[8],46%
same,Population Normal (%),[8],93%
same,Population Pyknosed Nuclei (%),[8],18%
same,Population Tubulin-Different-Phenotype (%),[8],32%
same,Total Cell Count,[8],77
same,Population Apoptotic (%),[9],64%
same,Population Fragmented Nuclei (%),[9],34%
same,Population Healthy Nuclei (%),[9],48%
same,Population Hoechst High Intensity Objects (%),[9],8%
same,Population Membrane Permeable-Phenotype (%),[9],28%
same,Population Mitochondria Different-Phenotype (%),[9],0%
same,Population Mitotic Cells (%),[9],35%
same,Population Normal (%),[9],91%
same,Population Pyknosed Nuclei (%),[9],16%
same,Population Tubulin-Different-Phenotype (%),[9],26%
same,Total Cell Count,[9],112
same,Population Apoptotic (%),[10],50%
same,Population Fragmented Nuclei (%),[10],31%
same,Population Healthy Nuclei (%),[10],65%
same,Population Hoechst High Intensity Objects (%),[10],14%
same,Population Membrane Permeable-Phenotype (%),[10],18%
same,Population Mitochondria Different-Phenotype (%),[10],8%
same,Population Mitotic Cells (%),[10],50%
same,Population Normal (%),[10],85%
same,Population Pyknosed Nuclei (%),[10],2%
same,Population Tubulin-Different-Phenotype (%),[10],41%
same,Total Cell Count,[10],106
same,Population Apoptotic (%),[11],81%
same,Population Fragmented Nuclei (%),[11],40%
same,Population Healthy Nuclei (%),[11],50%
same,Population Hoechst High Intensity Objects (%),[11],18%
same,Population Membrane Permeable-Phenotype (%),[11],17%
same,Population Mitochondria Different-Phenotype (%),[11],9%
same,Population Mitotic Cells (%),[11],18%
same,Population Normal (%),[11],81%
same,Population Pyknosed Nuclei (%),[11],8%
same,Population Tubulin-Different-Phenotype (%),[11],49%
same,Total Cell Count,[11],154
same,Population Apoptotic (%),[12],100%
same,Population Fragmented Nuclei (%),[12],22%
same,Population Healthy Nuclei (%),[12],76%
same,Population Hoechst High Intensity Objects (%),[12],11%
same,Population Membrane Permeable-Phenotype (%),[12],12%
same,Population Mitochondria Different-Phenotype (%),[12],3%
same,Population Mitotic Cells (%),[12],0%
same,Population Normal (%),[12],88%
same,Population Pyknosed Nuclei (%),[12],1%
same,Population Tubulin-Different-Phenotype (%),[12],6%
same,Total Cell Count,[12],86
